Assay results gathered from unrelated publications.
Lines come from different studies, so protocols differ.
Matrix: plasma

| SMILES | assay | test system | setting | endpoint | result |
| --- | --- | --- | --- | --- | --- |
| COc1ccc(C(C)=O)c(O)c1 |  | male Sprague-Dawley rat | oral, 100 mg/kg | MRT(0-t) | 3.83 h |
| CCc1cc(OC)c2nccc(N3CCc4c(cc(Cn5ccnc5)cc4-c4cn(C)nc4C(F)(F)F)C3=O)c2c1 |  | male Sprague-Dawley rat | intravenous, 3 mg/kg | MRT(0-inf) | 1 h |
| CCOC(=O)[C@@]12C[C@@H]1[C@@H](n1ccc3c(NC)nc(C#Cc4ccc(Cl)s4)nc31)[C@H](O)[C@@H]2O |  | male Sprague-Dawley rat | oral, 3 mg/kg | MRT(0-t) | 2.44 h |
| O=C(O)/C=C/c1ccc(O)c(O)c1 | HPLC | Wistar rat | oral | MRT | 0.69 h |
| C#Cc1cccc(Nc2ncnc3cc(OCCOC)c(OCCOC)cc23)c1 |  | male Sprague-Dawley rat | oral, 12 mg/kg, single dose | MRT(0-inf) | 5.1 h |
| O=C(c1cc(Cc2n[nH]c(=O)c3ccccc23)ccc1F)N1CCN(C(=O)C2CC2)CC1 |  | female Sprague-Dawley rat | intravenous | MRT | 1.52 h |
| CNCc1cc(-c2ccccc2F)n(S(=O)(=O)c2cccnc2)c1 |  | Sprague-Dawley rat | oral, 10 mg/kg | MRT(0-inf) | 2.47 h |
| CCc1cc(C(=O)NC)c2nccc(N3CCc4c(cc(Cn5ccnc5)cc4-c4cn(C)nc4C(F)(F)F)C3=O)c2c1 |  | male Sprague-Dawley rat | oral, 100 mg/kg | MRT(0-inf) | 10.6 h |
| CCc1nc(C(N)=O)c(Nc2ccc(N3CCC(N4CCN(C)CC4)CC3)c(OC)c2)nc1NC1CCOCC1 |  | male Sprague-Dawley rat | oral, 10 mg/kg | MRT(0-t) | 19.5 h |
| COc1nc(-c2cc(C)c(N[C@@H](C)c3cc(F)cc(F)c3)nn2)ccc1-n1cnc(C)c1 |  | male Sprague-Dawley rat | intravenous, 1 mg/kg, single dose | MRT(0-t) | 3.28 h |
| Oc1c(Br)cc(Cl)c2cccnc12 |  | Sprague-Dawley rat | oral, 20 mg/kg | MRT | 6.8 h |
| O=C(Nc1cc(F)c(F)c(F)c1)c1ccc(F)c(S(=O)(=O)NCc2cccc(B(O)O)c2)c1 |  | male Sprague-Dawley rat | intravenous, 2 mg/kg | MRT(0-t) | 0.73 h |
| N#Cc1ccc(Nc2nc(N)cc(Oc3c(F)cc(-c4ccc(C#N)cc4)cc3F)n2)cc1 |  | Sprague-Dawley rat | intravenous, 1 mg/kg | MRT(0-inf) | 1.56 h |
